The record followed here is ChEMBL document CHEMBL1146217, “Growth inhibition of Mycobacterium bovis, Mycobacterium tuberculosis and Mycobacterium avium in vitro: effect of 1-beta-D-2'-arabinofuranosyl and 1-(2'-deoxy-2'-fluoro-beta-D-2'-ribofuranosyl) pyrimidine nucleoside analogs” (J Med Chem, 2007).

One assay has as its system Proteus vulgaris. Briefly: Antibacterial activity against Proteus vulgaris ATCC 49132 after 16 to 20 hrs by broth microdilution method. The class given is functional. Summed up: (§1)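 Broth microdilution MIC. Exponentially growing bacteria diluted in sterile liquid medium to a final inoculum of 1 × 10⁴ CFU/mL. Cultured with compound dilutions for 16-20 h; compounds tested at 100, 50, 10 and 1 µg/mL. MIC taken as the concentration giving 100% inhibition of bacterial growth.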

The test system of assay [1] is Salmonella typhimurium. Put plainly: Antibacterial activity against Salmonella Typhimurium at 1 ug/ml after 16 to 20 hrs by broth microdilution method. The class given is functional, Salmonella enterica subsp. enterica serovar Typhimurium. The settings on record: Salmonella enterica.
The test system of assay [2] is Bacillus subtilis. Put plainly: Antibacterial activity against Bacillus subtilis ATCC 6633 at 1 ug/ml after 16 to 20 hrs by broth microdilution method. The class given is functional.
Assay [3] has as its system Streptococcus pneumoniae. Put plainly: Antibacterial activity Streptococcus pneumoniae ATCC 49619 at 1 ug/ml after 16 to 20 hrs by broth microdilution method. The assay is classed as functional.
The subject of assay [4] is Staphylococcus epidermidis. Put plainly: Antibacterial activity against Staphylococcus epidermidis ATCC 14990 at 1 ug/ml after 16 to 20 hrs by broth microdilution method. The class given is functional.
Assay [5] concerns Streptococcus pyogenes. Briefly: Antibacterial activity Streptococcus pyogenes ATCC 19615 after 16 to 20 hrs by broth microdilution method. The assay is classed as functional. Summed up:
as §1

Assay [6] relates to Bacillus subtilis. Briefly: Antibacterial activity against Bacillus subtilis ATCC 6633 after 16 to 20 hrs by broth microdilution method. The class given is functional. In outline:
as §1

Assay [7] deals with Salmonella typhimurium. Put plainly: Antibacterial activity against Salmonella Typhimurium after 16 to 20 hrs by broth microdilution method. The assay is classed as functional, Salmonella enterica subsp. enterica serovar Typhimurium. In outline:
as §1

A further assay relates to Escherichia coli. Briefly: Antibacterial activity against Escherichia coli ATCC 25922 after 16 to 20 hrs by broth microdilution method. The assay is classed as functional. The settings on record: Escherichia coli, ATCC 25922. Summed up: as §1
Assay [8] deals with Listeria monocytogenes. Put plainly: Antibacterial activity Listeria monocytogenes ATCC 15313 at 1 ug/ml after 16 to 20 hrs by broth microdilution method. The class given is functional.
Assay [9] has as its system Listeria monocytogenes. Briefly: Antibacterial activity Listeria monocytogenes ATCC 15313 after 16 to 20 hrs by broth microdilution method. The class given is functional. Summed up: as §1
Assay [10] deals with Streptococcus pyogenes. Put plainly: Antibacterial activity Streptococcus pyogenes ATCC 19615 at 1 ug/ml after 16 to 20 hrs by broth microdilution method. The class given is functional.
Assay [11] relates to Streptococcus pneumoniae. Briefly: Antibacterial activity Streptococcus pneumoniae ATCC 49619 after 16 to 20 hrs by broth microdilution method. The class given is functional. In outline: as §1
Assay [12] has as its system Enterococcus faecalis. Briefly: Antibacterial activity Enterococcus faecalis ATCC 29212 after 16 to 20 hrs by broth microdilution method. The class given is functional. Summed up: as §1
Assay [13] concerns Enterococcus faecalis. Briefly: Antibacterial activity Enterococcus faecalis ATCC 29212 at 1 ug/ml after 16 to 20 hrs by broth microdilution method. The assay is classed as functional.
For the next assay, the system named is Pseudomonas aeruginosa. Briefly: Antibacterial activity against Pseudomonas aeruginosa […] after 16 to 20 hrs by broth microdilution method. The class given is functional. The settings on record: Pseudomonas aeruginosa, ATCC 13048. Summed up: as §1
Assay [14] relates to Staphylococcus epidermidis. Briefly: Antibacterial activity against Staphylococcus epidermidis ATCC 14990 after 16 to 20 hrs by broth microdilution method. The assay is classed as functional. Summed up:
as §1

For a further assay, the system named is Klebsiella aerogenes. Put plainly: Antibacterial activity against Enterobacter aerogenes after 16 to 20 hrs by broth microdilution method. The settings on record: Klebsiella aerogenes. The class given is functional. In outline:
as §1

SMILES strings stand for the structures. Bounds are passed on as bounds.

As to `CN[C@H](CC(C)C)C(=O)N[C@H]1C(=O)N[C@@H](CC(N)=O)C(=O)N[C@H]2C(=O)N[C@H]3C(=O)N[C@H](C(=O)N[C@H](C(=O)O)c4cc(O)cc(O)c4-c4cc3ccc4O)[C@H](O)c3ccc(c(Cl)c3)Oc3cc2cc(c3O[C@@H]2O[C@H](CO)[C@@H](O)[C@H](O)[C@H]2O[C@H]2C[C@](C)(N)[C@H](O)[C@H](C)O2)Oc2ccc(cc2Cl)[C@H]1O` [VANCOMYCIN], the MIC in the assay with Proteus vulgaris, with Escherichia coli, against Pseudomonas aeruginosa and with Klebsiella aerogenes was > 100 µg/mL each time. Moreover, the inhibition at 1 µg/mL with Salmonella typhimurium [1] amounted to 50%; with Bacillus subtilis [2], 50%; with Streptococcus pneumoniae [3] it was 100%; in assay [4] it was 50%; with Listeria monocytogenes [8], 100%; with Streptococcus pyogenes [10], 100%. This compound registered an inhibition at 1 µg/mL in the assay on Enterococcus faecalis [13] of 100%. The Inhibition with Streptococcus pyogenes [5] was found to be 100%; with Bacillus subtilis [6] it was 50%; in the assay with Salmonella typhimurium [7], 50%; in the assay on Listeria monocytogenes [9] it was 100%; with Streptococcus pneumoniae [11], 100%; in the assay with Enterococcus faecalis [12] it was 100%. For the same compound, the Inhibition in assay [14] is 50%.
